Consider twelve molecules from paper PMC12675685 (Parasitology Research, 2025).

“Also recorded” adds a separate entry of the source. Structures can show the parent of a compound that is named as a salt. Where two headings read alike, the source gives them in different places. A value given as a limit tells only on which side of the number the result lay.

In one series the test system is Babesia sp. Xinjiang. Nature of the series: Anti-proliferation assay in Babesia sp. Xinjiang. The series is classed as cell-based. The settings on record: for inhibitory effect on BxjG5 proliferation: concentrations increased to 200 μM, data not shown; for inhibition of BxjG5 growth in vitro, in words: 48, 72 and 96 h. A digest of the protocol:
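Monoclonal BxjG5 line grown in RPMI 1640 with 20% FBS and 5% fresh sheep RBCs, 37 °C, humidified 5% CO2. Cultures seeded at 1% parasitemia with serial dilutions in medium (200 μΜ to 0.005 μΜ), run 48, 72 or 96 h, with drug-containing medium renewed every 48 h. DMSO controls (≤0.4%). Parasitemia counted on Giemsa smears (2,000–4,000 RBCs), inhibition taken relative to control, and curves fitted. Three experiments, triplicate wells.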

The test system of another series is MDOK cells. Nature of the series: Cytotoxicity on host cells. The series is classed as cell-based, sheep. To be noted: for toxicity to MDOK cells, relative level: compared among the tested compounds; for IC50: read-out: IC50 in MDOK cells, CCK-8.
For another series, the system named is Babesia duncani. Nature of the series: In vivo anti-Babesia activity in B. duncani-infected hamsters. The arrangement: species or system LVG Golden Syrian Hamsters. To be noted: for effect on B. duncani growth in vivo, in words / day post-treatment on which mortality reached 100% / mean parasitemia (parasite burden): furamidine 2 mg/kg bw; for effect on B. duncani growth in vivo, in words: BIX-01294 7.35 mg/kg bw i.p.; for day post-treatment on which mortality reached 100% / mean parasitemia (parasite burden): i.p. daily for five days, BIX-01294 7.35 mg/kg bw. A digest of the protocol:
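Twenty 12-week-old hamsters were infected i.p. with 2,500 B. duncani-infected RBCs and split randomly into four equal groups. Dosing began once parasites appeared on Giemsa smears (parasitemia ≈ 1%): 200 μl i.p. daily for five days of vehicle (DMSO/PBS 1:1), test compounds or diminazene aceturate 20 mg/kg bw. Parasitemia was followed on smears and survival recorded. Groups were compared by one-way ANOVA with Tukey–Kramer.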

Another series concerns Babesia microti. Nature of the series: In vivo anti-Babesia activity in B. microti-infected BALB/c mice. The settings on record: for effect on B. microti parasite burden in vivo, in words: furamidine 2 mg/kg bw, BIX-01294 10 mg/kg bw, DA 30 mg/kg bw i.p.
Another series has as its system Plasmodium falciparum. The settings on record: read-out: IC50 against Plasmodium falciparum; ref Malmquist et al. [2012]; cited from earlier work.
A further series deals with Babesia divergens. To be noted: cited from earlier work; for IC50: read-out: IC50 on B. divergens, ref Nehrbass-Stuedli et al. [2011].
A short description of series [1]: In vivo safety evaluation of furamidine in healthy BALB/c mice. The settings on record: 2 mg/kg bw i.p. daily for 5 consecutive days. A digest of the protocol: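 Healthy female BALB/c mice, 6–8 weeks old (n = 5/group), received vehicle (DMSO/PBS) or test compound i.p. daily for 5 days. Clinical signs were checked twice daily and weight each morning before dosing. Blood was taken retro-orbitally under isoflurane 24 h after the last dose: EDTA-K2 blood for haematology, serum for biochemistry. Livers were fixed in 4% paraformaldehyde and stained with H&E.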

The test system of a further series is B. microti. To be noted: ref Nehrbass-Stuedli et al. [2011], cited from earlier work.
Where [2] appears, read: Babesia, 48 h, read-out: IC50 in Babesia sp. Xinjiang.
Setting [3] is: Babesia, 72 h, read-out: IC50 in Babesia sp. Xinjiang.
The mark [4] stands for this setting: Babesia, 96 h, read-out: IC50 in Babesia sp. Xinjiang.
Where [5] appears, read: Babesia, 96 h, read-out: IC50 on BxjG5 growth.

As usually defined, the IC50 is the concentration that inhibits the measured activity by half. On to `CCN(CC)Cc1cc(Nc2ccnc3cc(Cl)ccc23)ccc1O` [Amodiaquine], for which the IC50 in the series with Babesia sp. Xinjiang (setting [2]) was 33.2 ± 2.19 µM; with Babesia sp. Xinjiang (setting [3]) it was 23.9 ± 1.47 µM; in the series with Babesia sp. Xinjiang (setting [4]) it was 26.6 ± 1.49 µM; in the series on Babesia sp. Xinjiang (setting [5]) it was roughly 26 µM. Moreover, the “toxicity to MDOK cells, relative level” value in the series with MDOK cells is recorded as “intermediate levels”.

As for `COc1cc2nc(N3CCCN(C)CC3)nc(NC3CCN(Cc4ccccc4)CC3)c2cc1OC` [BIX-01294], the IC50 with Babesia sp. Xinjiang (setting [2]) was 0.47 ± 0.1 µM; in the series with Babesia sp. Xinjiang (setting [3]), 0.35 µM; in the series on Babesia sp. Xinjiang (setting [4]), 0.29 µM; in the series on Babesia sp. Xinjiang (setting [5]) it was 0.29 to 0.47 µM; in the series on Plasmodium falciparum, 0.075 ± 0.036 µM. Moreover, the “effect on B. duncani growth in vivo, in words” value with Babesia duncani was “did not appear to inhibit Babesia growth in vivo”. In the series on Babesia duncani, the “day post-treatment on which mortality reached 100%” value came to 2 days. Besides, the “mean parasitemia (parasite burden)” value in the series on Babesia duncani is listed as “approximately 20%”. In addition, the “effect on B. microti parasite burden in vivo, in words” value in the series with Babesia microti is reported as “did not appear to inhibit Babesia growth in vivo”. Also, the “inhibitory activity against B. divergens in vitro, in words” value with Babesia divergens (ref Vanheer and Kafsack [2021]) is recorded as “moderate inhibitory activity”.

Take `CN1C(=O)[C@@]23C[C@]4([C@]56C[C@@]78SS[C@@](CO)(C(=O)N7[C@H]5Nc5ccccc56)N(C)C8=O)c5ccccc5N[C@@H]4N2C(=O)[C@]1(CO)SS3` [Chaetocin]: the IC50 with Babesia sp. Xinjiang (setting [2]), in the series with Babesia sp. Xinjiang (setting [3]) and in the series with Babesia sp. Xinjiang (setting [4]) was greater than 200 µM each time. Also, in the series on Babesia sp. Xinjiang, the “inhibitory effect on BxjG5 proliferation” value is “did not observe any obvious inhibitory effect”. The “inhibition rate on MDOK cells” value with MDOK cells (concentrations exceeded 10 μM) was “greater than 70%”.

Consider `CC(=O)NCC(=O)O.CC(=O)NCC(=O)O.N=C(N)c1ccc(N=NNc2ccc(C(=N)N)cc2)cc1` [DA, Diminazene Aceturate], for which the “deaths until day 43 posttreatment” value in the series with Babesia duncani (DA 20 mg/kg bw i.p. daily for five days) was 0/4. The “effect on B. microti parasite burden in vivo, in words” value in the series with Babesia microti is “effectively decreased the parasite burden”.

Regarding `N=C(N)c1ccc(-c2ccc(-c3ccc(C(=N)N)cc3)o2)cc1` [Furamidine], the “inhibition of BxjG5 growth in vitro, in words” value with Babesia sp. Xinjiang is “effectively inhibit BxjG5 growth in vitro at nanomolar concentrations”. The IC50 was 0.03 µM with Babesia sp. Xinjiang (setting [2]); 0.02 µM in the series on Babesia sp. Xinjiang (Babesia, read-out: IC50 on BxjG5); 98.81 ± 0.6 µM in the series with MDOK cells (24 h); 45.36 ± 0.43 µM in the series on MDOK cells (48 h); 43.01 ± 0.24 µM in the series with MDOK cells (72 h); 0.0368 µM in the series on Babesia divergens (strain 1903). In addition, the 50% inhibitory concentration (IC50) in the series on Babesia divergens (strain 4201) is 0.0358 µM. In addition, in the series with MDOK cells, the “toxicity to MDOK cells, relative level” value was “intermediate levels”. Also, the “effect on B. duncani growth in vivo, in words” value with Babesia duncani is recorded as “effectively inhibited the growth; also recorded: did not completely eliminate parasites”. The “day post-treatment on which mortality reached 100%” value with Babesia duncani was 6 days. In the series on Babesia duncani, the “mean parasitemia (parasite burden)” value is reported as “less than 10%”. Besides, the “complete suppression of parasitemia up to day” value in the series on Babesia microti (furamidine 2 mg/kg) amounted to 50 dpi. For the same molecule, the “day posttreatment on which parasitemia peaked” value in the series on Babesia microti (furamidine 2 mg/kg bw i.p.) was 3 days. The “body weight gain versus vehicle control” value in series [1] is reported as “no significant difference”. Moreover, the “hematological and biochemical analyses versus vehicle control” value in series [1] is reported as “no significant differences”. In series [1], the “liver histopathology (H&E)” value is recorded as “appeared normal”. Further, the “complete suppression of parasites through” value in the series on B. microti (3.125 mg/kg) is recorded as 13 days. Also, in the series on B. microti (25 mg/kg), the “anti-parasite activity in B. microti-infected NMRI mouse model, in words” value is “totally cure”.

For `CCCc1cc(C)[nH]c(=O)c1CNC(=O)c1cc(-c2ccnc(N3CCN(C)CC3)c2)cc2c1cnn2C(C)C` [GSK343], the values for the IC50 with Babesia sp. Xinjiang (setting [2]), in the series with Babesia sp. Xinjiang (setting [3]) and with Babesia sp. Xinjiang (setting [4]) were 7.25 ± 0.75 µM, 6.88 ± 0.51 µM and 7.04 ± 0.56 µM, respectively.

`CCOCC1(COCC)CCC(c2[nH]ncc2CN(C)CCNC)CC1.Cl.Cl.Cl` [GSK3368715]: the “inhibitory effect on BxjG5 proliferation” value in the series on Babesia sp. Xinjiang was “did not observe any obvious inhibitory effect”. Besides, the IC50 in the series with Babesia sp. Xinjiang (read-out: IC50 in Babesia sp. Xinjiang, 48 h incubation, BxjG5) is greater than 200 µM; with Babesia sp. Xinjiang (read-out: IC50 in Babesia sp. Xinjiang, 72 h incubation, BxjG5), greater than 200 µM; in the series with Babesia sp. Xinjiang (read-out: IC50 in Babesia sp. Xinjiang, 96 h incubation, BxjG5), greater than 200 µM; in the series with MDOK cells (24 h), greater than 100 µM; in the series with MDOK cells (48 h) it was greater than 100 µM; in the series with MDOK cells (72 h) it was greater than 100 µM.

For the molecule `O=C(Nc1cccc(C2=NCCN2)c1)Nc1cccc(C2=NCCN2)c1` [Imidocarb dipropionate], the “inhibition of BxjG5 growth in vitro, in words” value in the series with Babesia sp. Xinjiang is recorded as “effectively inhibit BxjG5 growth in vitro at nanomolar concentrations”. The IC50 was determined as 0.03 µM with Babesia sp. Xinjiang (setting [3]) and 0.02 µM with Babesia sp. Xinjiang (setting [4]). Moreover, the “toxicity to MDOK cells, relative level” value in the series with MDOK cells was “intermediate levels”.

`Cc1cn(CCN2CCN(c3ccccc3-c3cc(C#N)cc(C(=O)NCCCN4CCCC4)c3)CC2)c2ccccc12` [LLY-507]: the IC50 in the series with Babesia sp. Xinjiang (setting [2]) worked out at 4.02 ± 0.74 µM; in the series with Babesia sp. Xinjiang (setting [3]) it was 3.25 ± 0.46 µM; with Babesia sp. Xinjiang (setting [4]), 2.58 ± 0.63 µM. Further, the “inhibition rate on MDOK cells” value in the series with MDOK cells (concentrations exceeded 10 μM) is reported as “greater than 70%”.

On to `O=C([C@@H](Cc1cccc(C(F)(F)F)c1)NS(=O)(=O)c1cc(F)c2c(c1)CCNC2)N1CCCC1` [PFI-2 hydrochloride], for which the IC50 turned out to be 16.5 ± 0.86 µM in the series with Babesia sp. Xinjiang (setting [2]), 10.7 ± 0.82 µM in the series on Babesia sp. Xinjiang (setting [3]) and 17.5 ± 1.09 µM with Babesia sp. Xinjiang (setting [4]).

Consider `Nc1ncnc2c1ncn2[C@@H]1O[C@H](C[C@@H](N)CC[C@H](N)C(=O)O)[C@@H](O)[C@H]1O` [Sinefungin], for which the IC50 in the series on Babesia sp. Xinjiang (setting [2]) was 2.14 ± 0.07 µM; with Babesia sp. Xinjiang (setting [3]), 2.25 ± 0.34 µM; in the series on Babesia sp. Xinjiang (setting [4]), 2.89 ± 1.1 µM. In addition, the “inhibition rate on MDOK cells” value in the series with MDOK cells (concentrations increased to 100 μM) is given as less than 30%.

As to `CCCc1cc(C)[nH]c(=O)c1CNC(=O)c1cc(-c2ccc(N3CCN(C(C)C)CC3)nc2)cc2c1cnn2C(C)C` [UNC-1999], the IC50 is 5.15 ± 1.31 µM with Babesia sp. Xinjiang (setting [2]), 3.88 ± 1 µM in the series with Babesia sp. Xinjiang (setting [3]) and 4.7 ± 1.03 µM in the series with Babesia sp. Xinjiang (setting [4]). Besides, the “inhibition rate on MDOK cells” value in the series with MDOK cells (concentrations exceeded 10 μM) is reported as “greater than 70%”.
